Assay outcomes from PubChem BioAssay.
Rows were chosen to be rich in hits. Some 3.5% of all compounds tested hit in one or more screens of this group.
MrgX1 agonist: human MrgX1 receptor agonism, primary screen. 0.44% of 310,000 active. Q96LB2. AID 588627. MrgX1-HEK293 cells, Fluo-4 calcium fluorescence, agonist mode; hits give high values. B-score at 10 µM;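 active means calcium response B-score plate-corrected fluorescence ratio at least 3 library SD, with starting fluorescence B-score inside 5 SD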
Target sequence (Q96LB2 whole entry, looked up): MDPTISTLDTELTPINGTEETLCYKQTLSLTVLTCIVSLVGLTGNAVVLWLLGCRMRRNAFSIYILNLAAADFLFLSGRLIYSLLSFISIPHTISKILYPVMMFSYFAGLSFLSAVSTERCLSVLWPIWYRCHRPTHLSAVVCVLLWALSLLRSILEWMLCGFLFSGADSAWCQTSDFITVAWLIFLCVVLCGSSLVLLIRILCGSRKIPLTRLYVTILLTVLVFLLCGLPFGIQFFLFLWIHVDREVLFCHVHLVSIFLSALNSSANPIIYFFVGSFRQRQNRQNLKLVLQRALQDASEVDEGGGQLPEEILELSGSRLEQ
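System – MrgX1-expressing HEK293 cells · Incubation – cells plated overnight, dye loaded 0.5 h 37 °C, 0.5 h room temperature · Technique – kinetic Fluo-4 NW fluorescence of intracellular calcium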
MrgX1 antagonist: antagonists of human MrgX1 receptor; AID 588676; Q96LB2; B-score at 10 µM; MRGX1-HEK293 calcium flux, Fluo-4, BAM8-22 antagonism; hits give low values; 1.3% of 310,000 active;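 active means calcium-response B-score plate-corrected more than 3 library SD below zero, starting fluorescence within 5 deviations, no agonist response on first addition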;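 further: peak minus trough fluorescence over baseline after final BAM8-22 challenge near maximal dose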
MrgX1 allo act: allosterically activates human MrgX1 receptor signaling; Q96LB2; MrgX1-HEK293, Fluo-4 calcium flux, FDSS; hits give high values; 0.63% of 310,000 active; AID 588675; B-score at 10 µM;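 active means plate-corrected calcium response at least 3 library SD above typical, normal starting fluorescence, not activating the receptor alone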;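 further: compound read alongside a low EC10 to EC30 dose of BAM8-22 agonist; peak minus trough fluorescence over baseline measured at the second addition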
RGS4 act: potentiators or activators of RGS4; HEK293 M3R/inducible RGS4, carbachol calcium flux Fluo4; hits give low values; B-score at 10 µM; 0.92% of 310,000 active;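 active means B-score of the integrated calcium signal more than 4 SD below the library mean, with starting fluorescence not abnormally high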;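 further: negative B-score means reduced calcium response which marks RGS4 activation or potentiation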
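System – HEK293 FlpIn-TREx cells, stable M3R, doxycycline-inducible RGS4 · Reagent – ECmax carbachol challenge · Times – compound preincubation 20 min at room temperature before agonist · Technique – Fluo4 fluorescence kinetic imaging of calcium · Measure – B score of integrated Fluo4 ratio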
RGS4 block: inhibitors of human RGS4. P49798. HEK293 M3R/RGS4 inducible, Fluo-4 calcium flux; hits give high values; triggered by carbachol at its EC20. B-score at 10 µM. 0.45% of 310,000 active. AID 463165;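 active means B-score, a plate-corrected calcium signal, over three deviations above library mean, with baseline fluorescence within five deviations of library mean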;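 further: RGS4 expression induced by doxycycline in cells with stable M3 receptor; B-score is computed from the integrated fluorescence ratio over baseline after carbachol; higher B-score means a larger calcium signal and so more RGS4 inhibition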
Target sequence (P49798 whole entry, looked up): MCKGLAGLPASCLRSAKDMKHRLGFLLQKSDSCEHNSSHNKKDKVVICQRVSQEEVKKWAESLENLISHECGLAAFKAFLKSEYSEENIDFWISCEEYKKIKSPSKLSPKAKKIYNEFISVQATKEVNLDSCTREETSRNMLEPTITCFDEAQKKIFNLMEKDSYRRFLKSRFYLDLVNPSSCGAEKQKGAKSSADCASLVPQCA
MrgX1 ant reconf: reconfirmed antagonist of human MrgX1 receptor signaling. 19% of 2,300 active. AID 602420. shares compounds with MrgX1 antagonist. remaining BAM8-22 calcium response % of control (hits give low values), % at 10 µM. MrgX1-HEK293, BAM8-22 calcium flux, Fluo-4; hits give low values;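 active means remaining agonist calcium response no higher than 100% minus 3 SD of agonist-only control wells, with starting fluorescence near control levels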;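 further: agonist BAM8-22 given at a near maximal EC90 to ECmax level; peak minus minimum fluorescence divided by baseline after agonist addition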
HEK293 Ca flux: activity in parental HEK293 cells lacking MrgX1; shares compounds with MrgX1 antagonist; Fluo-4 calcium fluorescence, FDSS; fluorescence ratio F(max-min)/F0 at 10 µM; 2% of 4,000 active; AID 624111;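 active means duplicate-averaged calcium fluorescence ratio at least three times the standard deviation of buffer wells, a nonspecific response in parental cells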
HEK293 Ca counter: MrgX1 allosteric activator counter-screen hit in parental HEK293 cells. shares compounds with MrgX1 antagonist. parental HEK293 calcium flux, Fluo-4 fluorescence ratio; hits give high values. fluorescence ratio F(max-min)/F0 at 10 µM. 0.4% of 4,000 active. AID 624114;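 active means calcium fluorescence ratio, averaged over duplicates, at least 3 SD of the buffer-well ratio, meaning a nonspecific response in receptor-free cells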;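 further: untransfected parental HEK293 lacking MrgX1 used as counterscreen for MrgX1 allosteric activators; fluorescence change taken during the second addition on a kinetic imager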
HEK293 Ca cntr2: MrgX1 activator counter-screen hit in parental HEK293 cells | shares compounds with MrgX1 antagonist | Fluo-4 calcium fluorescence (FDSS); hits give high values | fluorescence ratio F(max-min)/F0 at 10 µM | 8.7% of 4,000 active | AID 624115;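 active means calcium fluorescence ratio at least three times the spread of buffer wells, meaning a non-specific response in parental cells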
* = called active by the depositor; i = inactive; · = no result shown.

SMILES	MrgX1 agonist	MrgX1 antagonist	MrgX1 allo act	RGS4 act	RGS4 block	MrgX1 ant reconf	HEK293 Ca flux	HEK293 Ca counter	HEK293 Ca cntr2
Cc1ccc2nc3sc(C(=O)N4CCCc5ccccc54)c(N)c3cc2c1	i	-5.7*	i	i	i	i	0.58*	i	i
Cc1cc(Br)ccc1NC(=O)CN(C)C(=O)c1cc(S(=O)(=O)N(C)C)ccc1N1CCCC1	i	i	i	i	i	·	·	·	·
CCOC(=O)c1nnc(-c2ccccc2)nc1N1CCSCC1	i	-5.6*	i	i	i	i	i	i	i
COC(=O)CCn1nnc(-c2cccs2)n1	i	-6.8*	i	i	i	75%*	i	i	i
COc1cc2ncnc(N[C@H](C)c3ccccc3)c2cc1OC	i	i	i	i	i	·	·	·	·
CC(OC(=O)CCN=C1NS(=O)(=O)c2ccccc21)C(=O)N(C)c1ccccc1 (stereo not drawn)	i	-11*	i	i	i	i	i	i	i
O=[N+]([O-])c1cc(F)c2cccnc2c1O	i	i	i	i	i	·	·	·	·
CCC(C(=O)N1CCN(c2ncccn2)CC1)c1ccccc1 (stereo not drawn)	i	-4.6*	i	i	i	i	i	i	i
CSc1cccc(NC(=S)N(CCC(C)C)C2CCN(C(C)C)CC2)c1	i	-6.3*	i	i	i	i	i	i	i
CC(C)C1C(C#N)=C(N)Oc2n[nH]c(C(C)(C)C)c21 (stereo not drawn)	i	i	i	·	·	·	·	·	·
COc1ccc(C(=O)N/N=C/c2c(CO)cnc(C)c2O)cc1	i	i	i	i	i	·	·	·	·
Cc1ccc(C)c(NC(=O)c2ccccc2O)c1	i	i	i	i	i	·	·	·	·
Cc1nc2ccc(NC(=O)Cc3ccc4c(c3)OCCO4)cc2s1	i	-6.8*	i	i	i	i	i	i	i
CCOC(=O)C1C(=O)C=C(/C=C/c2ccc(N(C)C)cc2)CC1c1ccccc1 (stereo not drawn)	i	i	i	i	i	·	·	·	·
CCn1c(=O)cc(OCC(=O)NCCCN2CCCC2=O)c2ccccc21	i	i	i	i	i	·	·	·	·
O=c1[nH]c(C2CCCN(S(=O)(=O)c3ccccc3)C2)nc2c1nnn2Cc1cccc(Cl)c1 (stereo not drawn)	i	i	i	i	i	·	·	·	·
N=C1c2ccccc2CN1NC(=O)COc1ccc(Cl)cc1	i	i	i	i	i	·	·	·	·
CCOC(=O)CNC(=O)CSc1ccc(-c2nc3ccccc3[nH]2)cn1	i	-4.8*	i	i	i	i	i	i	i
CCCCNC(=O)c1cc2ccccc2s1	i	i	i	i	i	·	·	·	·
Cc1ccc(-c2nc(NC(=O)CSc3nnnn3-c3ccccc3)ns2)cc1	i	-6.7*	i	i	i	i	i	i	i
COc1ccccc1NC(=O)Cc1nnc(SCC(=O)c2ccccc2)n1C	i	i	i	i	i	·	·	·	·
O=C(NCC1CC1(Cl)Cl)Nc1ccc(Cl)c(Cl)c1 (stereo not drawn)	i	-5.5*	i	i	i	i	i	i	i
O=C(O)c1ccc(Br)c(S(=O)(=O)N2CCCC2)c1	i	-5.6*	i	i	i	i	i	i	i
O=C(NC1CCCN(C2Cc3ccccc3C2)C1)c1ccc(F)cc1Cl (stereo not drawn)	i	i	i	i	i	·	·	·	·
CC(=O)NC(CC(=O)NCCc1ccccc1)c1ccccc1 (stereo not drawn)	i	-4.9*	i	i	i	i	i	i	i
SMILES	MrgX1 agonist	MrgX1 antagonist	MrgX1 allo act	RGS4 act	RGS4 block	MrgX1 ant reconf	HEK293 Ca flux	HEK293 Ca counter	HEK293 Ca cntr2
O=C(/C=C\c1ccccc1)Nc1nccs1	i	i	i	i	i	·	·	·	·
Cc1ccc(S(=O)(=O)N(CC(=O)NCc2ccc(F)cc2)C(=O)N2CCN(C)CC2)cc1	i	i	i	i	i	·	·	·	·
CC(C)c1ccc(O)c(NC(=S)NC(=O)c2ccc3c(c2)OCO3)c1	i	i	i	i	i	·	·	·	·
CCOC(=O)C1=C(N)OC2=C(C(=O)CC(C)(C)C2)C1c1cc(CSc2nnnn2C)cs1 (stereo not drawn)	i	i	i	i	i	·	·	·	·
O=C(Cc1cccc(C(F)(F)F)c1)NCC(=O)Nc1cc(Cl)ccc1Cl	i	i	i	i	i	·	·	·	·
CCOc1ncccc1C(=O)Nc1nnc(C)s1	i	-4.8*	i	i	i	i	i	i	i
CCCN(CCC)C(=O)c1cn(CC)c2ccc(S(=O)(=O)N3CCCCC3)cc2c1=O	i	i	i	i	i	·	·	·	·
O=C(O)/C=C/c1cn(-c2ccccc2)nc1-c1cccc([N+](=O)[O-])c1	i	i	i	i	i	·	·	·	·
CCn1c(/C=C/c2c(C)[nH]c3ccccc23)nc2ccccc2c1=O	i	-5.3*	i	i	i	i	i	i	i
CC(Oc1ccc(Br)cc1)C(=O)Nc1ccc(S(=O)(=O)N(C)C2CCN(C)CC2)cc1 (stereo not drawn)	i	-16*	i	i	i	i	i	i	48*
O=C(Nc1ccc(Cl)cc1)c1cc2c(cc1O)[nH]c1ccccc12	i	-4.9*	i	i	i	54%*	i	i	i
CCNc1nc2c(c(=O)[nH]c(=O)n2C)n1CC(C)C	i	-4.6*	i	i	i	i	i	i	i
CCN(CC)S(=O)(=O)c1ccc(OC)c(NC(=O)c2ccc3c(c2)OCO3)c1	i	-7.6*	i	i	i	i	i	i	i
CCn1c(CNC(=O)c2ccco2)nnc1SCC(=O)Nc1ccccc1Cl	i	i	i	i	i	·	·	·	·
Cc1ccc(S(=O)(=O)N(CC(=O)Nc2ccccc2C(=O)O)c2cccc(Cl)c2C)cc1	i	-7.1*	i	i	i	i	i	i	i
O=C(NCCc1ccc(F)cc1)Nc1ccc([N+](=O)[O-])cc1	i	i	i	i	i	·	·	·	·
